From ChEMBL document CHEMBL4152217, “Quinonoid compounds via reactions of lawsone and 2-aminonaphthoquinone with α-bromonitroalkenes and nitroallylic acetates: Structural diversity by C-ring modification and cytotoxic evaluation against cancer cells” (Eur J Med Chem, 2018)

Assays:
HL-60 = assay: Cytotoxicity against human HL60 cells assessed as reduction in cell viability after 72 hrs by MTT assay; assay type: functional, cell-based; conditions: HL-60, 72 h
Outline: (§1)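 MTT viability assay. Cancer lines grown in RPMI 1640 and L929 fibroblasts in DMEM, each with 10% FBS, 2 mM glutamine, penicillin/streptomycin, 37 °C, 5% CO2. PBMC were taken from healthy donors by density-gradient centrifugation, kept in RPMI with 20% FBS and stimulated with 2% phytohemagglutinin. Cells were exposed 72 h (0.01–27.32 µM). MTT 0.5 mg/mL for 3 h, absorbance read at 550 nm. IC50 with 95% CI from nonlinear regression; triplicate, ≥3 independent experiments.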

HCT-116 = assay: Cytotoxicity against human HCT116 cells assessed as reduction in cell viability after 72 hrs by MTT assay; assay type: functional, cell-based; conditions: HCT-116, 72 h; outline: as §1
SF-295 = assay: Cytotoxicity against human SF295 cells assessed as reduction in cell viability after 72 hrs by MTT assay; conditions: SF-295, 72 h
NCI-H460 = assay: Cytotoxicity against human NCI-H460 cells assessed as reduction in cell viability after 72 hrs by MTT assay; conditions: NCI-H460, 72 h
PBMC = assay: Cytotoxicity against human PBMC cells assessed as reduction in cell viability after 72 hrs by MTT assay
PC-3 = assay: Cytotoxicity against human PC3 cells assessed as reduction in cell viability after 72 hrs by MTT assay; assay type: functional, cell-based; conditions: PC-3, 72 h; outline: as §1
L929 = assay: Cytotoxicity against mouse L929 cells assessed as reduction in cell viability after 72 hrs by MTT assay; assay type: cell-based; conditions: L929, 72 h; outline: as §1
Jurkat = assay: Cytotoxicity against human Jurkat cell viability after 72 hrs by MTT assay
OVCAR-8 = assay: Cytotoxicity against human OVCAR8 cells assessed as reduction in cell viability after 72 hrs by MTT assay; conditions: OVCAR-8, 72 h
MX1 = assay: Cytotoxicity against human MX1 cells assessed as reduction in cell viability after 72 hrs by MTT assay; conditions: MX1, 72 h

CCOC(=O)Cc1oc2c(c1-c1cccs1)C(=O)c1ccccc1C2=O
IC50 (HL-60): 5.91 µM
IC50 (HCT-116): 13.7 µM
IC50 (SF-295): > 27.3 µM
IC50 (NCI-H460): 9.09 µM
IC50 (PBMC): > 27.3 µM
IC50 (PC-3): > 27.3 µM
IC50 (L929): > 27.3 µM

CCOC(=O)Cc1oc2c(c1-c1ccccc1)C(=O)c1ccccc1C2=O
IC50 (HL-60): 8.38 µM
IC50 (HCT-116): 12.5 µM
IC50 (SF-295): > 13.9 µM
IC50 (NCI-H460): 8.86 µM
IC50 (PBMC): > 13.9 µM
IC50 (PC-3): > 13.9 µM
IC50 (L929): > 13.9 µM

COc1ccc(-c2coc3c2C(=O)c2ccccc2C3=O)cc1OC
IC50 (Jurkat): 3.71 µM
IC50 (HL-60): 3.41 µM
IC50 (HCT-116): 5.2 µM
IC50 (SF-295): 3.74 µM
IC50 (OVCAR-8): 4.69 µM
IC50 (NCI-H460): 4.07 µM
IC50 (PBMC): > 15 µM
IC50 (PC-3): 3.89 µM
IC50 (MX1): 5.05 µM
IC50 (L929): > 15 µM

COc1ccc(-c2cn(-c3ccccc3)c3c2C(=O)c2ccccc2C3=O)cc1
IC50 (HL-60): > 13 µM
IC50 (HCT-116): > 13 µM
IC50 (SF-295): > 13 µM
IC50 (NCI-H460): > 13 µM
IC50 (PBMC): > 13 µM
IC50 (PC-3): > 13 µM
IC50 (L929): > 13 µM

CCOC(=O)Cc1c(-c2ccco2)c2c(n1-c1ccccc1)C(=O)c1ccccc1C2=O
IC50 (HL-60): > 11.8 µM
IC50 (HCT-116): > 11.8 µM
IC50 (SF-295): > 11.8 µM
IC50 (NCI-H460): > 11.8 µM
IC50 (PBMC): > 11.8 µM
IC50 (PC-3): > 11.8 µM
IC50 (L929): > 11.8 µM

CCOC(=O)Cc1c(-c2ccc(OC)c(OC)c2)c2c(n1-c1ccc(Br)cc1)C(=O)c1ccccc1C2=O
IC50 (HL-60): > 17.4 µM
IC50 (HCT-116): > 17.4 µM
IC50 (SF-295): 6.45 µM
IC50 (NCI-H460): > 17.4 µM
IC50 (PBMC): > 17.4 µM
IC50 (PC-3): > 17.4 µM
IC50 (L929): > 17.4 µM

COc1ccc(-n2cc(-c3ccc(F)cc3)c3c2C(=O)c2ccccc2C3=O)cc1
IC50 (HL-60): > 12.6 µM
IC50 (HCT-116): > 12.6 µM
IC50 (SF-295): > 12.6 µM
IC50 (NCI-H460): > 12.6 µM
IC50 (PBMC): > 12.6 µM
IC50 (PC-3): > 12.6 µM
IC50 (L929): > 12.6 µM

CCOC(=O)Cc1oc2c(c1-c1ccco1)C(=O)c1ccccc1C2=O
IC50 (HL-60): > 14.3 µM
IC50 (HCT-116): > 14.3 µM
IC50 (SF-295): > 14.3 µM
IC50 (NCI-H460): > 14.3 µM
IC50 (PBMC): > 14.3 µM
IC50 (PC-3): > 14.3 µM
IC50 (L929): > 14.3 µM

CCOC(=O)Cc1c(-c2ccc(C)cc2)c2c(n1-c1ccc(OC)cc1)C(=O)c1ccccc1C2=O
IC50 (HL-60): 3.36 µM
IC50 (HCT-116): > 10.4 µM
IC50 (SF-295): > 10.4 µM
IC50 (NCI-H460): > 10.4 µM
IC50 (PBMC): > 10.4 µM
IC50 (PC-3): > 10.4 µM
IC50 (L929): > 10.4 µM

O=C1c2ccccc2C(=O)c2c(-c3ccc(Br)cc3)coc21
IC50 (Jurkat): 2.78 µM
IC50 (HL-60): 2.64 µM
IC50 (HCT-116): 5.39 µM
IC50 (SF-295): 3.49 µM
IC50 (OVCAR-8): 2.98 µM
IC50 (NCI-H460): 4.88 µM
IC50 (PBMC): > 14.2 µM
IC50 (PC-3): 2.61 µM
IC50 (MX1): 3.23 µM
IC50 (L929): > 14.2 µM

COc1ccc(-c2cn(-c3ccc(Cl)cc3)c3c2C(=O)c2ccccc2C3=O)cc1
IC50 (HL-60): > 12.6 µM
IC50 (HCT-116): > 12.6 µM
IC50 (SF-295): > 12.6 µM
IC50 (NCI-H460): > 12.6 µM
IC50 (PBMC): > 12.6 µM
IC50 (PC-3): > 12.6 µM
IC50 (L929): > 12.6 µM

CCOC(=O)Cc1oc2c(c1-c1ccc(Cl)cc1)C(=O)c1ccccc1C2=O
IC50 (HL-60): 10.2 µM
IC50 (HCT-116): > 12.7 µM
IC50 (SF-295): > 12.7 µM
IC50 (NCI-H460): > 12.7 µM
IC50 (PBMC): > 12.7 µM
IC50 (PC-3): > 12.7 µM
IC50 (L929): > 12.7 µM

Cc1ccc(-c2cn(-c3cccc(Br)c3)c3c2C(=O)c2ccccc2C3=O)cc1
IC50 (HL-60): > 13.2 µM
IC50 (HCT-116): > 13.2 µM
IC50 (SF-295): > 13.2 µM
IC50 (NCI-H460): > 13.2 µM
IC50 (PBMC): > 13.2 µM
IC50 (PC-3): > 13.2 µM
IC50 (L929): > 13.2 µM

Cc1ccc(-c2cn(-c3ccc(Br)cc3)c3c2C(=O)c2ccccc2C3=O)cc1
IC50 (HL-60): > 12.1 µM
IC50 (HCT-116): > 12.1 µM
IC50 (SF-295): > 12.1 µM
IC50 (NCI-H460): > 12.1 µM
IC50 (PBMC): > 12.1 µM
IC50 (PC-3): > 12.1 µM
IC50 (L929): > 12.1 µM

CCOC(=O)Cc1oc2c(c1-c1ccc(OC)cc1)C(=O)c1ccccc1C2=O
IC50 (HL-60): > 12.8 µM
IC50 (HCT-116): > 12.8 µM
IC50 (SF-295): > 12.8 µM
IC50 (NCI-H460): > 12.8 µM
IC50 (PBMC): > 12.8 µM
IC50 (PC-3): > 12.8 µM
IC50 (L929): > 12.8 µM

CCOC(=O)Cc1c(-c2cc(OC)c(OC)c(OC)c2)c2c(n1-c1cccc(Br)c1)C(=O)c1ccccc1C2=O
IC50 (HL-60): > 8.29 µM
IC50 (HCT-116): > 8.29 µM
IC50 (SF-295): > 8.29 µM
IC50 (NCI-H460): > 8.29 µM
IC50 (PBMC): > 8.29 µM
IC50 (PC-3): > 8.29 µM
IC50 (L929): > 8.29 µM

CCOC(=O)Cc1oc2c(c1-c1ccc(C)cc1)C(=O)c1ccccc1C2=O
IC50 (HL-60): > 13.4 µM
IC50 (HCT-116): > 13.4 µM
IC50 (SF-295): > 13.4 µM
IC50 (NCI-H460): > 13.4 µM
IC50 (PBMC): > 13.4 µM
IC50 (PC-3): > 13.4 µM
IC50 (L929): > 13.4 µM
